# Experimental data published in ChEMBL document CHEMBL1152800, “Aza-analogue dibenzepinone scaffolds as p38 mitogen-activated protein kinase inhibitors: design, synthesis, and biological data of inhibitors with improved physicochemical properties” (J Med Chem, 2009).
# Key:
# [1] = target: Mitogen-activated protein kinase 14 (Homo sapiens, UniProt Q16539); assay: Inhibition of p38alpha MAPK by cell-free enzyme immunosorbent assay
# [2] = Lipophilicity, CHI in methanol by fast-gradient HPLC; type: physicochemical
# Procedure, shortened: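 Chromatographic hydrophobicity index measured by fast-gradient reversed-phase HPLC with methanol as organic modifier. The index is calculated from the compound's retention time. It approximates the volume percentage of methanol needed for equal distribution of the compound between mobile and stationary phases.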
# [3] = Aqueous solubility in HCl/H2O at pH 1; type: physicochemical
# Sequence of Mitogen-activated protein kinase 14 (Q16539 whole entry): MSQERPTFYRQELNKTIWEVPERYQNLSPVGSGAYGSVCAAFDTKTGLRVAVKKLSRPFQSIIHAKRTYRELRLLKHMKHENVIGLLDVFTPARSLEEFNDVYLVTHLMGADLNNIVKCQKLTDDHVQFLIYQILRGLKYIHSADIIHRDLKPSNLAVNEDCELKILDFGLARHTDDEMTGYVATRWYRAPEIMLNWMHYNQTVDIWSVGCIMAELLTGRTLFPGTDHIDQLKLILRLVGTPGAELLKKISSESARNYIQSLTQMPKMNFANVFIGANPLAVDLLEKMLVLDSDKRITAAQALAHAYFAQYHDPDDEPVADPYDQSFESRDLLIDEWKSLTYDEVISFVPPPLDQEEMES
Structure (SMILES),IC50 [1],CHI [2],solubility [3]
O=C1c2ccc(Nc3ccc(F)cc3F)cc2CCc2ncccc21,240 nM,81.2%,486 µg/mL
Nc1ccccc1Nc1ccc2c(=O)c3cnccc3ccc2c1,1950 nM,71.4%,
O=c1c2ccccc2ccc2cc(Nc3ccc(F)cc3F)ccc12,2530 nM,88.7%,
Nc1cc(F)ccc1Nc1ccc2c(c1)OCc1ccccc1C2=O,40 nM,,
Nc1ccccc1Nc1ccc2c(=O)c3cccnc3ccc2c1,1080 nM,73.4%,
Nc1cc(F)ccc1Nc1ccc2c(c1)CCc1ncccc1C2=O,1190 nM,72.9%,
Nc1cc(F)ccc1Nc1ccc2c(c1)OCc1ncccc1C2=O,2730 nM,70.9%,

# Other lines, results leading:
IC50 [1],CHI [2],solubility [3],Structure (SMILES)
440 nM,65.8%,,Nc1ccccc1Nc1ccc2c(c1)CCc1cccnc1C2=O
130 nM,88.1%,< 10 µg/mL,O=C1c2ccccc2CCc2cc(Nc3ccc(F)cc3F)ccc21
,75.2%,,Nc1ccccc1Nc1ccc2c(c1)OCc1ccccc1C2=O
,82.6%,< 10 µg/mL,Nc1ccccc1Nc1ccc2c(c1)CCc1ccccc1C2=O
2680 nM,69%,,Nc1ccccc1Nc1ccc2c(c1)OCc1ncccc1C2=O
180 nM,83.2%,,O=C1c2ccc(Nc3ccc(F)cc3F)cc2OCc2ncccc21
130 nM,82.8%,,Nc1cc(F)ccc1Nc1ccc2c(c1)CCc1ccccc1C2=O
310 nM,73.9%,1200 µg/mL,Nc1ccccc1Nc1ccc2c(c1)CCc1ncccc1C2=O
330 nM,82.9%,,O=c1c2ccc(Nc3ccc(F)cc3F)cc2ccc2ncccc12
